Assay results as given in ChEMBL document CHEMBL2177038 (J Med Chem, 2012).

Legend:
[1] = target: Cannabinoid receptor 1 (Homo sapiens, UniProt P21554); test: biochemical; format: cell-based, CHO
[2] = organism: Homo sapiens; test: Selectivity index, ratio of Ki for human CB1 receptor to KI for human CB2 receptor
[3] = target: T1, Cannabinoid receptor 2 (Homo sapiens, UniProt P34972); test: Displacement of [3H]CP55940 from human CB2 receptor expressed in CHO cells incubated for 1 hr; format: cell-based
T1 sequence (P34972 whole entry): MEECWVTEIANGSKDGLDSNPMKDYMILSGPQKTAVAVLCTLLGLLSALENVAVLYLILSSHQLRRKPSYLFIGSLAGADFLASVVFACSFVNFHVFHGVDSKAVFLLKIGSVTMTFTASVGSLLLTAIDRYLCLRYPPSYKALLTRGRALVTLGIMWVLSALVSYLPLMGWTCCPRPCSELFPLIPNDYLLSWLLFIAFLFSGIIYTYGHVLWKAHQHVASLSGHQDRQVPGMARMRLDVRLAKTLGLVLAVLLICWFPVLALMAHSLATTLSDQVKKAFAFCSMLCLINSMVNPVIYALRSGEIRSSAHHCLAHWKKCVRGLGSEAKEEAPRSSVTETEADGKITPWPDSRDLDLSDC

[4] = tested on: PBMC; test: Toxicity against human PBMC assessed effect on cell viability at 1 to 10 uM incubated for 72 hrs by trypan blue dye exclusion method; format: cell-based
Method in brief: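 PBMC from healthy medication-free donors, isolated on Ficoll-Hypaque, washed in ice-cold PBS. Cells held in medium with 10% inactivated FBS and 2 mM glutamine (5×10^5/mL; legend 10^5 cells/well). Compounds come from a 50 mM DMSO stock, final DMSO 0.02%, exposure 72 h. Viability read by trypan blue exclusion; three assays, mean ± SD.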

[5] = tested on: Bone marrow cell; test: Inhibition of osteoclastogenesis in human mononuclear bone marrow cells incubated for 3 weeks at 37 degC by osteoclast formation assay; format: functional, cell-based
Method in brief: (§1)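 Nonadherent human marrow mononuclear cells from healthy donors, 2×10^5 per well, in MEM with 20% horse serum, 10 ng/mL M-CSF and 25 ng/mL RANKL (legend states RANKL 50 ng/mL). Compounds present throughout, with drug-containing half-medium changes twice weekly; 3 weeks at 37 °C, 5% CO2. 23c6 antibody stain; 23c6+ cells with ≥3 nuclei counted; triplicate, mean ± SD.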

[6] = target: T1, Cannabinoid receptor 2; test: Inverse agonist activity at human CB2 receptor expressed in CHO cells assessed as increase in forskolin-induced cAMP accumulation incubated for 45 mins by TR-FRET method based LANCE cAMP assay; format: functional, cell-based
[7] = tested on: Bone marrow cell; test: Inhibition of osteoclastogenesis in human mononuclear bone marrow cells at 10 uM incubated for 3 weeks at 37 degC by osteoclast formation assay; format: functional; conditions: 504 h
Method in brief: as §1

[8] = tested on: Bone marrow cell; test: Inhibition of osteoclastogenesis in human mononuclear bone marrow cells at 0.1 uM incubated for 3 weeks at 37 degC by osteoclast formation assay; format: functional; conditions: 504 h
Method in brief: as §1

[9] = tested on: Bone marrow cell; test: Inhibition of osteoclastogenesis in human mononuclear bone marrow cells at 1 uM incubated for 3 weeks at 37 degC by osteoclast formation assay; format: functional; conditions: 504 h
Method in brief: as §1

Cannabinoid receptor 1, sequence (P21554 whole entry): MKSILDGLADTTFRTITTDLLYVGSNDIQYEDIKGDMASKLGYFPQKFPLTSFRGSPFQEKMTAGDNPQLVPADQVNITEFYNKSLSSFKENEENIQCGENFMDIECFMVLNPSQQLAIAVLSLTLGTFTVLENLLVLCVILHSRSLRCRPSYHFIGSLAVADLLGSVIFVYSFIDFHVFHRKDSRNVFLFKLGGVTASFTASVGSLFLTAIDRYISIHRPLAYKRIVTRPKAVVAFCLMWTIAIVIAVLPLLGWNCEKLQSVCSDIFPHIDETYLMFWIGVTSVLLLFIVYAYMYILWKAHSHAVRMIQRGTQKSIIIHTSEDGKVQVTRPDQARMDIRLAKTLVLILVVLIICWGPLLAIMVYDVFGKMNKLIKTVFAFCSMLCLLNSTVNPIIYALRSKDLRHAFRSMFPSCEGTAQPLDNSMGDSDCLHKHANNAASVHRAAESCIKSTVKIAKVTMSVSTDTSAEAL

SMILES	Ki [1] [µM]	Ratio Ki [2]	Ki [3] [µM]	also measured
COc1ccc(C(NC(=O)Cc2ccccc2)NC(=O)Cc2ccccc2)cc1	> 20	> 26	–	–
O=C(Cc1ccccc1)NC(Cc1ccccc1)NC(=O)Cc1ccccc1	> 20	–	> 20	–
Cc1ccc(Cn2nc(C(=O)N[C@@H]3C(C)(C)[C@@H]4CC[C@@]3(C)C4)cc2-c2ccc(Cl)c(C)c2)cc1 [SR-144528]	–	–	–	Activity [4]: Non-toxic
O=C(Cc1ccc(Cl)cc1)NC(NC(=O)Cc1ccc(Cl)cc1)c1ccccc1	–	–	> 20	–
COc1ccc(C(NC(=O)Cc2ccc(C(F)(F)F)cc2)NC(=O)Cc2ccc(C(F)(F)F)cc2)cc1	–	–	> 20	–
CCCCN(CCCC)c1ccc(C(NC(=O)Cc2ccccc2)NC(=O)Cc2ccccc2)cc1	> 20	> 90	–	–
O=C(Cc1ccccc1)NC(NC(=O)Cc1ccccc1)c1ccc(N(Cc2ccccc2)Cc2ccccc2)cc1	> 20	> 99	0.203	–
CCN(CC)c1ccc(C(NC(=O)C(C)C)NC(=O)C(C)C)cc1	> 20	–	–	–
CCN(CC)c1ccc(C(NC(=O)c2ccccc2)NC(=O)c2ccccc2)cc1	> 20	> 29	–	–
O=C(Cc1ccc(C(F)(F)F)cc1)NC(NC(=O)Cc1ccc(C(F)(F)F)cc1)c1ccc(Cl)cc1	–	–	> 20	–
CC(C)Oc1ccc(C(NC(=O)Cc2ccccc2)NC(=O)Cc2ccccc2)cc1	> 20	–	–	inhibition [5]: Dose-dependent effect; Activity [4]: Non-toxic
O=C(Cc1ccc(C(F)(F)F)cc1)NC(NC(=O)Cc1ccc(C(F)(F)F)cc1)c1ccc(F)cc1	–	–	> 20	–
CC(C)c1ccc(C(NC(=O)Cc2ccccc2)NC(=O)Cc2ccccc2)cc1	> 20	–	–	inhibition [5]: Dose-dependent effect; EC50 [6]: 0.00411 µM; Activity [4]: Non-toxic
O=C(Cc1ccc(Cl)cc1)NC(NC(=O)Cc1ccc(Cl)cc1)c1ccc(Cl)cc1	> 20	> 130	–	–
O=C(Cc1ccccc1)NC(NC(=O)Cc1ccccc1)c1ccc([N+](=O)[O-])cc1	–	–	> 20	–
O=C(Cc1ccc(Cl)cc1)NC(NC(=O)Cc1ccc(Cl)cc1)c1ccc([N+](=O)[O-])cc1	–	–	> 20	–
CCCCCCCCCC(=O)NC(NC(=O)CCCCCCCCC)c1ccc(N(CC)CC)cc1	> 20	–	–	–
O=C(Cc1ccc(Cl)cc1)NC(NC(=O)Cc1ccc(Cl)cc1)c1ccccc1C(F)(F)F	> 20	> 127	–	–
O=C(Cc1ccccc1)NC(NC(=O)Cc1ccccc1)c1ccc(N2CCCCC2)cc1	> 20	> 34	–	–
O=C(Cc1ccccc1)NC(NC(=O)Cc1ccccc1)c1ccc(C(F)(F)F)cc1	> 20	> 34	–	–
Nc1ccc(C(NC(=O)Cc2ccccc2)NC(=O)Cc2ccccc2)cc1	–	–	12.6	–
O=C(Cc1ccc(Cl)cc1)NC(NC(=O)Cc1ccc(Cl)cc1)c1ccc(C(F)(F)F)cc1	> 20	> 198	–	–

SMILES	Ki [1] [µM]	Ratio Ki [2]	Ki [3] [µM]	also measured
CCN(CC)c1ccc(C(NC(=O)C(C)(C)C)NC(=O)C(C)(C)C)cc1	> 20	–	–	–
O=C(Cc1ccc(C(F)(F)F)cc1)NC(NC(=O)Cc1ccc(C(F)(F)F)cc1)c1ccccc1	–	–	> 20	–
CN(C)c1ccc(C(NC(=O)Cc2ccccc2)NC(=O)Cc2ccccc2)cc1	> 20	> 26	–	inhibition [5]: Dose-dependent effect; EC50 [6]: 0.159 µM; Activity [4]: Non-toxic
Cc1ccc(Cn2nc(C(=O)NC3C4(C)CCC(C4)C3(C)C)cc2-c2ccc(Cl)c(C)c2)cc1 (centres undefined)	–	–	–	inhibition [5]: Dose-dependent effect
CCCCCC(=O)NC(NC(=O)CCCCC)c1ccc(N(CC)CC)cc1	> 20	> 800	–	EC50 [6]: 0.0134 µM
CCCCCC(NC(=O)Cc1ccccc1)NC(=O)Cc1ccccc1	> 20	–	–	–
O=C(Cc1ccc(C(F)(F)F)cc1)NC(NC(=O)Cc1ccc(C(F)(F)F)cc1)c1ccc(C(F)(F)F)cc1	–	–	> 20	–
Cc1ccc(C(NC(=O)Cc2ccc(Cl)cc2)NC(=O)Cc2ccc(Cl)cc2)cc1	> 20	> 43	–	–
Cc1ccc(C(NC(=O)Cc2ccc(C(F)(F)F)cc2)NC(=O)Cc2ccc(C(F)(F)F)cc2)cc1	–	–	> 20	–
CCCN(CCC)c1ccc(C(NC(=O)Cc2ccccc2)NC(=O)Cc2ccccc2)cc1	> 20	–	0.022	EC50 [6]: 0.0283 µM
O=C(Cc1ccccc1)NC(NC(=O)Cc1ccccc1)c1ccc(N2CCCC2)cc1	> 20	> 281	0.071	EC50 [6]: 0.0171 µM
CCN(CC)c1ccc(C(NC(=O)CCc2ccccc2)NC(=O)CCc2ccccc2)cc1	> 20	–	0.213	–
CCCCC(=O)NC(NC(=O)CCCC)c1ccc(N(CC)CC)cc1	> 20	> 109	–	–
CCCCCCCC(=O)NC(NC(=O)CCCCCCC)c1ccc(N(CC)CC)cc1	> 20	> 136	–	–
O=C(Cc1ccc(C(F)(F)F)cc1)NC(NC(=O)Cc1ccc(C(F)(F)F)cc1)c1ccccc1F	–	–	> 20	–
O=C(Cc1ccccc1)NC(/C=C/c1ccccc1)NC(=O)Cc1ccccc1	> 20	–	–	–
CCN(CC)c1ccc(C(NC(=O)Cc2ccccc2)NC(=O)Cc2ccccc2)cc1	> 20	> 313	–	inhibition at 10 µM [7]: 84%; inhibition [5]: Dose-dependent effect; inhibition at 0.1 µM [8]: 72%; inhibition at 1 µM [9]: 79%; EC50 [6]: 0.00573 µM; Activity [4]: Non-toxic
COc1ccc(C(NC(=O)Cc2ccc(Cl)cc2)NC(=O)Cc2ccc(Cl)cc2)cc1	> 20	> 65	–	–
O=C(Cc1ccccc1)NC(CCc1ccccc1)NC(=O)Cc1ccccc1	> 20	–	–	–
O=C(Cc1ccc(Cl)cc1)NC(NC(=O)Cc1ccc(Cl)cc1)c1ccc(F)cc1	–	–	> 20	–
CCN(CC)c1ccc(C(NC(=O)/C=C/c2ccccc2)NC(=O)/C=C/c2ccccc2)cc1	> 20	> 119	0.167	–
